These results are taken from ChEMBL document CHEMBL1153104, “Synthesis and structural optimization of multiple H-bonding region of diarylalkyl (thio)amides as novel TRPV1 antagonists” (Bioorg Med Chem, 2009).

SMILES strings stand for the structures.

Chain of Transient receptor potential cation channel subfamily V member 1 (O35433 whole entry): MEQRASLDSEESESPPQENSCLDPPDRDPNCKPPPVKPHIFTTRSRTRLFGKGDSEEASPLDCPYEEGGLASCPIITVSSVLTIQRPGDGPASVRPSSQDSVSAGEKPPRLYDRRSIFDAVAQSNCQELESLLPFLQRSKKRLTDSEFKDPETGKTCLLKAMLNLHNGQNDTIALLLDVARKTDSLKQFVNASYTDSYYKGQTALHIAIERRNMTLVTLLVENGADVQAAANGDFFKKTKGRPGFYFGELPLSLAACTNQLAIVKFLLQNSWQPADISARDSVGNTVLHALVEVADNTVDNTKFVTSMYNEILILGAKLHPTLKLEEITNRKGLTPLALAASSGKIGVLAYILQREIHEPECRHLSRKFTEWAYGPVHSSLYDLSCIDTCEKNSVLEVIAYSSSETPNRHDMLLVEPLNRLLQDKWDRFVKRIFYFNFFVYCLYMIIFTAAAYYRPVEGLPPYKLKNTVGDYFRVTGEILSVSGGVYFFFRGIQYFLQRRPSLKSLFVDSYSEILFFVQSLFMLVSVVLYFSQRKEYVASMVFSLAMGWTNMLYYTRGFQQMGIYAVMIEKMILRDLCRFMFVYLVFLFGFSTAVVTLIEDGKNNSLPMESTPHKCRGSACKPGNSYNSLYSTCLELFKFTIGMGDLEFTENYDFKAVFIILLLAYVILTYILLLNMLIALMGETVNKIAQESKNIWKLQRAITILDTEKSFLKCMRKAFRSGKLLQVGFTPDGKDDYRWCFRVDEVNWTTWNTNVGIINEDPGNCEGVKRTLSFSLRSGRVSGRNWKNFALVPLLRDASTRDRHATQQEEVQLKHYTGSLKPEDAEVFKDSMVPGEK

This assay concerns the target Transient receptor potential cation channel subfamily V member 1 (Rattus norvegicus, UniProt O35433). Description: Antagonist activity at TRPV1 in Sprague-Dawley rat DRG neurons assessed as inhibition of capsaicin-induced [45]Ca2+ uptake. The format is functional. An outline of the steps: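 Neonatal rat DRG neurons from all spinal levels were dissociated with collagenase/trypsin, then grown 3 days on poly-D-ornithine (1500–1700 neurons/well) in DME/F12 with 10% horse serum and C6-conditioned medium, with cytosine arabinoside for the first 2 days. Cells were exposed to ⁴⁵Ca²⁺, 0.5 capsaicin and compound for 10 min at room temperature, lysed in 0.3% SDS, and scintillation-counted. IC50 = 50% reduction of capsaicin response.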
As for `Cc1cc(CNC(=S)CCc2ccc(C(C)(C)C)cc2)ccc1NS(C)(=O)=O`, the 50% inhibitory concentration (IC50) (usually the concentration needed to halve the response being measured) is 60 nM.
The value for `Cc1cc(CNC(=S)CCc2ccc(C(C)(C)C)cc2)cc(Cl)c1NS(C)(=O)=O` was 80 nM; that for `CC(C)(C)c1ccc(CCC(=S)NCc2cc(F)c(NS(C)(=O)=O)c(C#N)c2)cc1` was 28 nM.
The value for `CC(C)(C)c1ccc(CCC(=S)NCc2ccc(NS(C)(=O)=O)c(C(F)(F)F)c2)cc1` was 940 nM; that for `COC(=O)c1cc(CNC(=S)CCc2ccc(C(C)(C)C)cc2)ccc1NS(C)(=O)=O` was 3700 nM; that for `CC(C)(C)c1ccc(CCC(=S)NCc2ccc(NS(C)(=O)=O)cc2C(F)(F)F)cc1` was 2400 nM.
With `CC(=O)c1cc(CNC(=S)CCc2ccc(C(C)(C)C)cc2)ccc1NS(C)(=O)=O`, the IC50 is 1000 nM.
Take `C#Cc1cc(CNC(=S)CCc2ccc(C(C)(C)C)cc2)cc(F)c1NS(C)(=O)=O`: the IC50 worked out at 75 nM.
Under `CC(C)(C)c1ccc(CCC(=S)NCc2ccc(NS(C)(=O)=O)c(C(=O)O)c2)cc1` stands 22600 nM.
In the case of `Cc1cc(CNC(=S)CCc2ccc(C(C)(C)C)cc2)cc(C)c1NS(C)(=O)=O`, the IC50 worked out at 2900 nM.
For `C=Cc1cc(CNC(=S)CCc2ccc(C(C)(C)C)cc2)cc(F)c1NS(C)(=O)=O`, the concentration for half-maximal inhibition (IC50) was 32 nM.
Under `Cc1cc(CNC(=O)CCc2ccc(C(C)(C)C)cc2)cc(C)c1NS(C)(=O)=O` stands 620 nM.
Under `C=Cc1cc(CNC(=S)CCc2ccc(C(C)(C)C)cc2)ccc1NS(C)(=O)=O` stands 61 nM; under `CC(C)(C)c1ccc(CCC(=S)NCc2ccc(NS(C)(=O)=O)c([N+](=O)[O-])c2)cc1`, 72 nM; under `CC(C)(C)c1ccc(CCC(=S)NCc2ccc(NS(C)(=O)=O)cc2Cl)cc1`, 3500 nM.
The value for `Cc1cc(CNC(=O)CCc2ccc(C(C)(C)C)cc2)cc(Cl)c1NS(C)(=O)=O` was 100 nM; that for `CC(C)(C)c1ccc(CCC(=S)NCc2ccc(NS(C)(=O)=O)c(C#N)c2)cc1` was 55 nM; that for `CCc1cc(CNC(=S)CCc2ccc(C(C)(C)C)cc2)ccc1NS(C)(=O)=O` was 240 nM.
For the molecule `CC(C)(C)c1ccc(CCC(=O)NCc2cc(F)c(NS(C)(=O)=O)c(C3CC3)c2)cc1`, the IC50 amounted to 360 nM.
The value for `CC(C)(C)c1ccc(CCC(=S)NCc2ccc(NS(C)(=O)=O)c(Cl)c2)cc1` was 96 nM; that for `CC(C)(C)c1ccc(CCC(=S)NCc2ccc(NS(C)(=O)=O)c(I)c2)cc1` was 300 nM; that for `CC(C)(C)c1ccc(CCC(=S)NCc2ccc(NS(C)(=O)=O)c(F)c2)cc1` was 40 nM.
The value for `CC(C)(C)c1ccc(CCC(=S)NCc2cc(F)c(NS(C)(=O)=O)c(C3CC3)c2)cc1` was 270 nM.
